Compound activity deposited in PubChem by Broad Institute.
Sampled rows, rich in hits. Any-hit rate of the full collection: about 4.4%.
T cruzi repl = blocks replication of Trypanosoma cruzi; T. cruzi beta-gal in NIH3T3, luminescence, 90 h; inhibition, % (concentration not given with the values); 1.4% of 300,000 active; AID 1885;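 active = mean inhibition across valid replicates above about 55%, limit read from the data; inconclusive = mean below that limit but half or more replicates reach it; inactive = mean below it, under half of replicates reach it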;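 note: signal also drops with host cell toxicity which is not excluded here; higher percent means less beta-gal luminescence so fewer parasites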
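Test system: β-gal T. cruzi (Tulahuen C4) inside NIH/3T3 cells / Quantity: 5,000 cells/well / Measured by: luminescence from GalScreen with 0.05% NP40, read after 60 min / Medium: DMEM plus 2% FBS / Measure: parasite load inhibition, % / Reagent: Tulahuen C4 trypomastigotes, 5000/well / Schedule: co-culture of at least 90 h after 3 h attachment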
HSF-1 act = increases HSF-1 driven luciferase reporter signal. 1.7% of 300,000 active. activation, % at 9 µM. AID 504408. NIH3T3-HGL HSF-1 luciferase reporter, MG132, 8 h; 100% = twice DMSO control signal;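 active = mean replicate activation of at least 50% with a set share of replicates each reaching 50%; inconclusive = only one of those two conditions met; inactive = mean below 50% and too few replicates reaching it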
HIF activator = HIF pathway transcriptional activation; AID 1910; U2OS HRE-luciferase reporter, luminescence; normalized: DMSO 0%, desferrioxamine 100%; 0.32% of 300,000 active; activation, % at 7.5 µM (by protocol);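 active = mean activation of at least 10% of the iron chelator positive control signal, with at least half of replicates also reaching 10%; inconclusive = mean and replicate majority disagree about reaching 10%; inactive = mean and most replicates under 10%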
Calb FLC = C. albicans growth modulation with fluconazole; C. albicans CaCi-2 + fluconazole, Alamar Blue growth, 48 h; growth inhibition, % (concentration not given with the values); 0.57% of 300,000 active; AID 1979;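 active = growth inhibition above about 58% in most replicates, limit read from the data, passing the limit was not always enough; inconclusive = exactly half the replicates above a set limit; inactive = most replicates below a set limit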;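 note: all wells also contain fluconazole at 8 µg/ml as a sub-toxic cotreatment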
HSF1 inh = HSF1 inhibition | 0.77% of 300,000 active | activity change, negative = inhibition, % at 7.5 µM (by protocol) | NIH3T3-HGL HSE-luciferase, MG132-induced, luminescence 8 h; hits give low values | AID 2098;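 active = more than half of replicate wells show activity change below -50%, luminescence cut by over half; inconclusive = some wells, but at most half, below -50%; inactive = no replicate well below -50%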;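 note: luciferase reports HSF-1 transcriptional activity via heat shock element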
Numbers stand for hits; n = inactive; u = inconclusive; x = not tested or not shown.

SMILES	T cruzi repl	HSF-1 act	HIF activator	Calb FLC	HSF1 inh
Cc1c(C)n(Cc2ccccc2)c2ccc(C(=O)OCCCN(C)C)cc12	61	n	n	n	n
CCCCN(CCCC)S(=O)(=O)c1ccc(NC(=O)c2ccc([N+](=O)[O-])cc2Cl)cc1	79	n	n	n	n
NNC(=S)NC1CC2CC1C1C=CCC21 (stereo unspecified)	n	n	n	n	-54
CN(C)CCNC(=O)c1onc(CSc2nc3ccccc3[nH]2)c1C(=O)NCCN(C)C	n	n	n	n	n
O=[N+]([O-])c1c(Nc2ccccn2)cc(Cl)c2nonc12	60	163	n	n	n
O=C(c1ccccc1)c1coc2c1C(=O)c1ccccc1C2=O	n	n	n	n	n
CCN1C(=O)c2cccc3c(S(=O)(=O)Nc4ccccc4OC)ccc1c23	n	59.4	n	n	n
Cc1cc(C(=O)NNS(=O)(=O)c2ccc(F)cc2)nn1C(C)(C)C	n	n	n	n	-71
NS(=O)(=O)c1ccc(NC(=O)CCCCC(=O)Nc2ccc(S(N)(=O)=O)cc2)cc1	n	n	n	n	n
COc1cccc(N=CC2=C(O)CCCC2=O)c1	n	n	n	n	n
COC(=O)C(NNc1ccccc1C)(NC(=O)c1ccc(F)cc1)C(F)(F)F (stereo unspecified)	n	80.5	n	n	n
COc1ccc(Nc2nc(-c3ccccc3)nc3ccccc23)cc1	n	n	n	n	n
CC1c2ccccc2SC(CCCN(C)C)c2ccccc21 (stereo unspecified)	55	n	n	n	n
CCCC(=O)Nc1cccc(C(=O)Nc2ccccc2OCC)c1	n	n	n	n	n
CC1=NN(c2ccccc2)C(=O)/C1=C\C=C\c1ccccc1	n	98	n	n	n
COCCCNC(=O)c1cn(CC(C)C)c(=O)c2c1c1ccccc1n2C	n	n	n	n	-75
CC(C)N(C(=O)Cn1cc(S(=O)(=O)CC(=O)NCc2ccc(F)cc2)c2ccccc21)C(C)C	n	n	n	n	n
Cc1ccc(S(=O)(=O)c2cc3ccccc3oc2=O)cc1	n	n	n	u	n
COc1ccc(C2(c3ccc(OC)cc3)NC(=O)NC2=O)cc1	n	n	n	n	n
O=[N+]([O-])c1c(Nc2ccc(O)cc2)cc(Cl)c2nonc12	64	132	n	87	n
Cc1ccc(Nc2nc(N)nc(CCl)n2)cc1	n	n	n	n	n
O=C1CC(c2nc3ccccc3[nH]2)CN1c1ccccc1 (stereo unspecified)	n	n	n	n	n
C(=C\c1ccccc1)/CSc1ccccn1	n	129.9	n	n	n
Cc1cc(C(=O)NNC(=O)Nc2ccc(Cl)cc2)no1	n	n	n	n	n
Oc1ccc(/C=N/Nc2ccc(C(F)(F)F)cn2)cc1	n	86.1	n	n	n
SMILES	T cruzi repl	HSF-1 act	HIF activator	Calb FLC	HSF1 inh
CN(C)CCCN(C(=O)c1ccco1)c1nc2cc3c(cc2s1)OCO3	56.7	n	n	n	n
C/C(=N\NC(=O)C1CCCC1)c1ccc(Cl)c(Cl)c1	x	x	x	112	x
Cc1cc(/C=C2\C(=N)N3N=C(CC(=O)N4CCOCC4)SC3=NC2=O)c(C)n1Cc1ccccc1	n	n	n	n	n
Cc1ccc(CCNC(=O)CN2CCN(Cc3ccccc3F)C2=O)cc1	n	n	n	n	n
CCCOC(=O)c1cc(NC(=O)/C=C/c2ccccc2)ccc1O	n	n	n	n	n
O=C(Nc1ccccc1)C(=O)c1c[nH]c2ccccc12	n	68	n	n	n
Oc1[nH]c2ccccc2c1N=Nc1ccc(C(F)(F)F)cn1	n	n	n	n	n
CN(c1ccc(C(=O)Nc2ccc3c(c2)n(C)c(=O)n3C)cc1)S(C)(=O)=O	n	n	n	x	n
Oc1ccc(C2=NN(c3ccccc3)C(c3ccc(F)cc3)C2)cc1 (stereo unspecified)	n	n	n	n	-74.8
CCN(CC(=O)Nc1c(F)cccc1F)C(=O)CCN1C(=O)C2CC=CCC2C1=O (stereo unspecified)	n	n	n	n	n
Cc1cc(NC(=O)CSc2nnc(C)o2)no1	n	n	n	n	n
O=C(NCCCCc1ccccc1)c1cccc([N+](=O)[O-])c1	n	n	n	n	n
COc1cc(/C=N/O)ccc1OCc1ccc(C(=O)O)cc1	n	n	n	n	-77
O=S(=O)(c1ccc(Cl)cc1)c1snnc1-c1ccccc1	60	66	n	n	n
c1ccc(OCCSc2nc3ccccc3o2)cc1	n	n	n	n	-61
Cc1[nH]n(CCC#N)c(=O)c1CC(=O)N1CCN(c2ccccc2)CC1	n	n	n	n	-54
Cc1ccc(C2C3CSCC=C3C(C#N)=C(N)C2(C#N)C#N)cc1 (stereo unspecified)	n	n	n	90	n
CC1CCCN(C(=O)C2(NC(=O)Nc3cccc(F)c3)CCCCC2)C1 (stereo unspecified)	n	n	n	n	-86
Cc1cc(C)n(-c2nc(SCCN(C)C)c3c4c(sc3n2)COC(C)(C)C4)n1	65	n	n	n	n
O=C(c1n[nH]c2c1CCCC2)n1ccnc1	n	n	n	n	n
Cc1ccc(OCCOCCOc2cccc3cccnc23)c(Br)c1	n	77	n	n	n
O=S(=O)(Cc1ccc(Cl)cc1)NCc1ccc2c(c1)OCO2	n	n	n	n	n
Nc1c(Cl)cc(-c2[nH]c3cc(C(=O)NCCO)ccc3c(=O)c2O)cc1Cl	n	n	n	n	n
CCOC(=O)c1nnn(CC(=O)N2N=C(c3ccc(Cl)cc3)CC2c2ccccc2)c1C(=O)OCC (stereo unspecified)	n	52	n	n	n
COC(=O)CNC(c1ccccc1)c1cc(Br)ccc1NC(=O)CCN1CCOCC1 (stereo unspecified)	68	n	n	n	n
Cc1ccccc1OCC(O)CNC1CCC(NCC(O)COc2ccccc2C)CC1 (stereo unspecified)	n	n	n	n	n
COc1ccc(C(=O)N2CCN(c3ccc(N4CCOCC4)nn3)CC2)cc1OC	n	n	n	n	n
C=CCNC(=S)N/N=C/c1ccc(-c2cc(Cl)ccc2Cl)o1	n	n	n	n	n
COc1ccc(C(CCN2CCCC2)c2c(OC)cc(OC)c3c(-c4ccccc4)cc(=O)oc23)cc1 (stereo unspecified)	n	n	n	n	n
CC1CCCCN1C(=O)c1ccccc1OC1CCN(S(C)(=O)=O)CC1 (stereo unspecified)	n	n	n	n	n
